# Bioassay records from PubChem.
# The entries come from a sample that favours hits as a whole.
# IDH1 R132H inh = IDH1 R132H (human) inhibition; inhibition, % at 10 µM; 0.18% of 70,000 active; AID 624101; IDH1 R132H reductase, diaphorase/resazurin fluorescence, 60 min; O75874; in the data active = inhibition above about 34%; inconclusive = no clear call, values can overlap the other calls; inactive = below about 11%;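 note: 0% = DMSO and 100% = no enzyme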
# Target sequence (O75874 whole entry R132H): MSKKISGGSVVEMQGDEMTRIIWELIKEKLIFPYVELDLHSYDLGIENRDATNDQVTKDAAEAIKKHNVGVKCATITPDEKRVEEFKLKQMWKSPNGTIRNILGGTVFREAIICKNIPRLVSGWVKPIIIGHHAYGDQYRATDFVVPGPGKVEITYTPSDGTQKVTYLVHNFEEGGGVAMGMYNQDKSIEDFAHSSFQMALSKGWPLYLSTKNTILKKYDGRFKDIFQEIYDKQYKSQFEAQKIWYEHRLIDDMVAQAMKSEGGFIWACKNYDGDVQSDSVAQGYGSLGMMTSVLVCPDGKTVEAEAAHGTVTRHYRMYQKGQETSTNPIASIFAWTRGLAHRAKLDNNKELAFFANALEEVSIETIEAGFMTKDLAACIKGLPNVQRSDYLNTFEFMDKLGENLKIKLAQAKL
# T cruzi growth-1 = T. cruzi proliferation inhibition; 5.9% of 77,000 active; inhibition, % at 8.34 µM; AID 624255; T. cruzi beta-gal in NIH3T3, GalScreen luminescence, 90 h;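 active = mean inhibition above about 93%, with at least 55% of replicates each passing it, limit read from the data, passing the limit was not always enough; inconclusive = only one of those two conditions holds; inactive = neither condition holds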
# KDM4C inh = KDM4C (human) demethylase inhibition; Q9H3R0; GST-KDM4C 2-372, H3K9me3 peptide, LANCE TR-FRET; inhibition, % at 12.5 µM; 0.15% of 96,000 active; AID 720574;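 active = mean replicate inhibition above about 25%, with at least 55% of replicates also reaching it, limit read from the data, passing the limit was not always enough; inconclusive = only one of those two conditions met; inactive = neither condition met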
#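 Material: N-terminal GST-fused human GASC-1 (KDM4C) fragment, residues 2-372. Input: 10 nM enzyme. Incubation: enzyme reaction 30 min, then detection 60 min, both room temperature. Doses: one test concentration per compound. Read-out basis: inhibition from TR-FRET ratio decrease. Detection: LANCE TR-FRET, excitation 340 nm, emissions 618 and 671 nm.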
# T cruzi growth-2 = inhibitors of T. cruzi proliferation; shares compounds with T cruzi growth-1; T. cruzi beta-gal in NIH3T3, GalScreen luminescence, 90 h; inhibition, % at 8.35 µM; 72% of 5,600 active;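 active = mean replicate inhibition above about 95% and at least 55% of replicates individually reaching it, limit read from the data; inconclusive = only one of the two criteria is met; inactive = neither criterion is met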
# T cruzi growth-3 = inhibitors of T. cruzi proliferation | AID 651740 | shares compounds with T cruzi growth-1 | 21% of 5,600 active | inhibition, % at 2.09 µM | T. cruzi beta-gal in NIH3T3, GalScreen luminescence, 90 h;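 active = mean inhibition above about 95%, with at least 55% of replicates also reaching it, limit read from the data; inconclusive = meets just one of the two conditions; inactive = meets neither condition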;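 note: plate controls were neutral control median for no effect and positive control median for full effect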
# NIH3T3 tox = kills mouse NIH/3T3 fibroblasts; cytotoxicity (signal decrease), % at 8.35 µM; shares compounds with T cruzi growth-1; 14% of 5,600 active; NIH/3T3 viability, CellTiter-Glo ATP luminescence, 90 h;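 active = mean signal decrease across replicates above about 35% based on untreated-well scatter, with enough replicates individually passing, limit read from the data; inconclusive = no rule stated though some were filed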;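 note: 0% = median of neutral control wells and 100% = median of positive control wells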
# NIH3T3 tox 2 = NIH/3T3 (mouse) viability loss; shares compounds with T cruzi growth-1; inhibition, % at 24.9 µM; 56% of 5,600 active; NIH/3T3 viability, CellTiter-Glo ATP luminescence, 90 h;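 active = mean loss of cell viability signal at or above a set limit, and enough replicates individually reaching it; inconclusive = meets only the mean limit or only the replicate share; inactive = meets neither condition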;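 note: 0% = median of neutral control wells and 100% = median of positive control wells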
# The depositor's hits bear a star; ? = inconclusive; · = no result given.
SMILES,IDH1 R132H inh,T cruzi growth-1,KDM4C inh,T cruzi growth-2,T cruzi growth-3,NIH3T3 tox,NIH3T3 tox 2
COc1ccccc1NC(=O)CSc1nc(-c2ccc(C)cc2)nc2c1COC(C)(C)C2,0,·,·,·,·,·,·
COC(=O)C1=CO[C@@H](O[C@@H]2O[C@H](CO)[C@@H](O)[C@H](O)[C@H]2O)[C@H]2[C@]1(O)[C@H](O)C[C@]2(C)O,0,·,·,·,·,·,·
COc1ccc(-c2ccc3c(c2)O[C@H](CN(C)Cc2cccnc2)[C@H](C)CN([C@H](C)CO)S3(=O)=O)cc1,0,·,1,·,·,·,·
CSc1ccccc1NC(=O)C(C)n1nc([N+](=O)[O-])c(Br)c1C (stereo unspecified),1,·,·,·,·,·,·
Cc1c(Br)c([N+](=O)[O-])nn1C(C)C(=O)N1CCOCC1 (stereo unspecified),0,·,·,·,·,·,·
CCCC#Cc1ccc2c(c1)O[C@@H](CN(C)Cc1ccncc1)[C@@H](C)CN([C@H](C)CO)S2(=O)=O,0,114*,6,105*,90,32,-2
C[C@@H]1CN([C@@H](C)CO)C(=O)c2cc(NS(=O)(=O)c3cccs3)ccc2O[C@@H](C)CCCCO[C@H]1CN(C)Cc1ccc(C(=O)O)cc1,·,-69,-1,·,·,·,·
COc1ccc(NC(=O)N2CCCCN3[C@H](CO)[C@H](c4ccc(C#CCC(C)C)cc4)[C@@H]3C2)cc1,·,121*,-1,108*,96*,?,83*
COc1ccccc1C#Cc1ccc([C@@H]2[C@@H](CO)N3CCCCN(C(=O)C4CCC4)C[C@@H]23)cc1,·,82,-1,·,·,·,·
COc1ccc(CC(=O)Nc2ccc(O)cc2C(=O)O)cc1OC,-2,·,·,·,·,·,·
C/C=C1/C(=O)O[C@]2(C)C[C@@H]3OC(=O)C(COC)[C@]34O[C@@]12CC[C@@](C)(O)CC4=O (stereo partly specified),10,·,·,·,·,·,·
C[C@@H]1CCCCO[C@@H](CN(C)C(=O)Nc2ccc3c(c2)OCO3)[C@H](C)CN([C@H](C)CO)C(=O)c2cc(NC(=O)NC3CCCCC3)ccc2O1,·,?,17,108*,31,-13,-2
O=C(C[C@H]1CC[C@H]2[C@@H](COC[C@H](O)CN2Cc2ccc(Cl)cc2)O1)Nc1nccs1,·,81,-1,·,·,·,·
Cc1ccc(S(=O)(=O)N(C)C[C@H]2Oc3cc(C#Cc4ccncc4)ccc3S(=O)(=O)N([C@H](C)CO)C[C@@H]2C)cc1,0,45,-18,·,·,·,·
C[C@H]1CN([C@@H](C)CO)S(=O)(=O)c2ccc(C#Cc3cccc(F)c3)cc2O[C@@H]1CN(C)S(=O)(=O)c1ccccc1F,0,104*,0,104*,103*,23,60*
C[C@@H]1CCCCO[C@@H](CN(C)C(=O)NC2CCCCC2)[C@@H](C)CN([C@@H](C)CO)C(=O)c2cc(NC(=O)Nc3ccc(C(F)(F)F)cc3)ccc2O1,28,83,1,·,·,·,·
COc1cccc2cc(-c3nnc(SCC(=O)Nc4cccc(Br)c4)n3C)oc12,0,·,·,·,·,·,·
CC(C)CC#Cc1ccc2c(c1)O[C@@H](CN(C)Cc1ccncc1)[C@@H](C)CN([C@@H](C)CO)S2(=O)=O,2,122*,6,109*,93,8,109*
C[C@H](O)C#Cc1ccc2c(c1)O[C@H](CN(C)Cc1ccc(-c3ccccc3)cc1)[C@H](C)CN([C@H](C)CO)S2(=O)=O,·,99*,0,97*,97*,23,106*
C[C@@H]1CN([C@H](C)CO)S(=O)(=O)c2ccc(C#Cc3ccccc3)cc2O[C@@H]1CN(C)C(=O)Nc1ccc2c(c1)OCO2,0,130*,18,106*,107*,5,4
CCN(CC(=O)Nc1c(C)cc(C)cc1C)S(=O)(=O)c1ccc2ccccc2c1,0,·,·,·,·,·,·
C[C@@H]1CCCCO[C@H](CN(C)S(=O)(=O)c2ccc(Cl)cc2)[C@@H](C)CN([C@H](C)CO)C(=O)c2cc(NS(=O)(=O)c3ccccc3)ccc2O1,·,57,-2,·,·,·,·
Cc1ccc(-n2ncc(N(C)N3CC(C)(C)C3=O)c(Cl)c2=O)cc1,0,·,·,·,·,·,·
Cc1ccc(S(=O)(=O)Nc2ccc3c(c2)C(=O)N([C@@H](C)CO)C[C@H](C)[C@@H](CN(C)C(=O)Nc2cccc4ccccc24)OCCCC[C@H](C)O3)cc1,0,93,-3,·,·,·,·
Cc1ccc(N2C(=O)C3C4C=CC(CNC(=S)Nc5ccc(Br)cc5)(O4)C3C2=O)cc1 (stereo unspecified),-1,·,·,·,·,·,·
SMILES,IDH1 R132H inh,T cruzi growth-1,KDM4C inh,T cruzi growth-2,T cruzi growth-3,NIH3T3 tox,NIH3T3 tox 2
CCc1ccc(-n2nc3cc(C)c(NC(=O)COc4ccccc4[N+](=O)[O-])cc3n2)cc1,1,·,·,·,·,·,·
CN(C)CC(=O)N1[C@H](C#N)[C@@H](c2ccc(C#CC3CC3)cc2)[C@@H]1CO,·,84,0,·,·,·,·
C[C@@H]1CCCCO[C@H](CN(C)CC2CCCCC2)[C@H](C)CN([C@@H](C)CO)C(=O)c2cc(NC(=O)Nc3ccc(C(F)(F)F)cc3)ccc2O1,·,?,0,97*,110*,121*,104*
COc1ccc(NC(=O)Nc2ccc3c(c2)C(=O)N([C@H](C)CO)C[C@@H](C)[C@@H](CN(C)CC2CCCCC2)OCCCC[C@@H](C)O3)cc1,2,92,1,·,·,·,·
CC(NC(=O)c1ccccc1NC(=O)c1ccccc1)C(=O)Nc1ccc2ccccc2c1 (stereo unspecified),1,·,·,·,·,·,·
COc1ccc(Cl)cc1N(CC(=O)Nc1ccccc1Br)S(C)(=O)=O,0,·,·,·,·,·,·
Nc1cccc(C2OCCCO2)c1,0,·,·,·,·,·,·
C/C=C/c1ccc([C@@H]2[C@@H](CNC(=O)CC3CC3)N(C(=O)CC)[C@H]2CO)cc1,·,113*,2,9,0,-16,20
O=C(Nc1cccc(F)c1)N1CCCCN2[C@H](C1)[C@H](c1ccc(C#Cc3cccnc3)cc1)[C@@H]2CO,·,93,-1,·,·,·,·
CN1c2ccc(C#Cc3cccnc3)cc2[C@@H]2[C@@H](CCN2C(=O)C2CC2)[C@H]1CO,·,99*,4,96*,17,8,25*
CCc1cnc(N2[C@@H](C#N)[C@@H](c3ccc(-c4cccc(F)c4)cc3)[C@@H]2CO)s1,·,108*,1,101*,106*,29,60*
C[C@H](CO)N1C[C@H](C)[C@@H](CN(C)S(=O)(=O)c2ccc(F)cc2)OCCCC[C@H](C)Oc2ccc(NC(=O)Nc3ccc(C(F)(F)F)cc3)cc2C1=O,1,88,1,·,·,·,·
Cc1noc(C)c1S(=O)(=O)Nc1ccc2c(c1)C(=O)N([C@@H](C)CO)C[C@@H](C)[C@H](CN(C)Cc1ccc(C(=O)O)cc1)OCCCC[C@H](C)O2,·,18,1,·,·,·,·
C[C@@H]1CN([C@@H](C)CO)C(=O)c2cc(NC(=O)Nc3cccc4ccccc34)ccc2O[C@@H](C)CCCCO[C@@H]1CN(C)Cc1ccncc1,·,8,-1,·,·,·,·
C[C@@H]1CN([C@H](C)CO)C(=O)c2cc(NC(=O)Nc3ccc(C(F)(F)F)cc3)ccc2O[C@@H](C)CCCCO[C@H]1CN(C)C(=O)Nc1ccc(F)cc1,-1,87,0,·,·,·,·
OC[C@H]1[C@@H](c2ccc(C#Cc3cccnc3)cc2)[C@H]2CN(Cc3ccccc3F)CCCCN21,·,?,2,106*,92,15,74*
Cc1ccc(S(=O)(=O)Nc2ccc3c(c2)C(=O)N([C@H](C)CO)C[C@H](C)[C@H](CN(C)C(=O)C2CCCCC2)OCCCC[C@H](C)O3)cc1,0,84,0,·,·,·,·
